From PubChem
The entries come from a sample that favours hits as a whole.
UPR CHOP act: apoptotic UPR (CHOP) activation; activation, % at 10 µM; AID 449763; 330,000 compounds, 0.34% hits; CHO-CHOP luciferase reporter, luminescence; percent of tunicamycin response over DMSO baseline;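 active = at 10 µM dose, activation of 40% or more, normalized to positive control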;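 also: 100% = tunicamycin at 10 µg/mL and 0% = DMSO alone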
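System: CHO-CHOP luciferase reporter cell line | Buffer or medium: F12 medium containing 10% fetal bovine serum | Doses: One dose, 10 µM in 0.5% DMSO | Times: 6 h compound exposure at 37 °C after overnight seeding | Signal: Luciferase luminescence | Read-out: % activation vs tunicamycin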
CHOP inh: blocks CHOP induction under ER stress; CHO-K1 CHOP-promoter luciferase, tunicamycin-induced, 15-18 h; inhibition, % at 10 µM; 220,000 compounds, 3.8% hits;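 active = compounds that reduced the stress-induced luciferase reporter signal by more than about 70% of percent inhibition, limit read from the data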;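 also: 0% = tunicamycin plus vehicle and 100% = wells without tunicamycin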
TbMetRS inhib: blocks T. brucei methionyl-tRNA synthetase activity; purified T. brucei MetRS, ATP depletion, Kinase-Glo luminescence; inhibition, % at 11.9 µM; 360,000 compounds, 0.4% hits; AID 624268;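 active = inhibition above a per-plate cutoff of the control wells' mean inhibition plus 3 SD, cut at about 5.5% in these data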;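 also: 0% = DMSO wells median and 100% = median of wells with control inhibitor compound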
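System: purified T. brucei MetRS enzyme / Detection: Kinase-Glo luciferase luminescence reporting remaining unconsumed ATP / Medium: HEPES buffer with MgCl2, KCl, DTT, spermine, BSA, pyrophosphatase / Replication: singlicate, one well per compound / Evaluation: percent inhibition relative to median high and low control wells / Schedule: 2 h aminoacylation at 25 °C after 15 min preincubation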
XBP1 UPR activ: adaptive UPR (XBP1) activation; CHO-XBP1 luciferase reporter, IRE1-XBP1 UPR activation, luminescence; percent of tunicamycin response, DMSO as zero; activation, % at 20 µM; 330,000 compounds, 0.33% hits; AID 463104;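 active = versus positive control, 20 µM dose yields 30% or more activation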;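 also: 100% = tunicamycin at 10 µg/mL and 0% = DMSO only wells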
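Material: IRE1-XBP1 luciferase reporter CHO line / Quantity: one thousand reporter cells per well / Buffer or medium: F12 with 10% serum / Compound: 20 µM single concentration, DMSO 1% / Times: 6 h treatment, 37 °C / Detection: Steady-Glo luciferase glow luminescence, 10 min after reagent addition / Benchmarks: tunicamycin high, DMSO low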
V-ATPase pHluor: regulators of yeast V-ATPase proton transport | S. cerevisiae, pHLuorin cytosolic pH fluorescence | response, % at 10 µM | 350,000 compounds, 0.37% hits; in the data active = response mostly above about 7.3%, no sharp cut-off; inactive = mostly below about 5.4%; also: actives read high
CHOP inh conf: confirmation of CHOP induction inhibitors | shares compounds with CHOP inh | CHO-CHOP promoter luciferase reporter, tunicamycin-induced, luminescence | inhibition, % at 10 µM | 2,100 compounds, 45% hits;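 active = mean of three repeat readings of reporter signal inhibition above a set limit, cut at about 70% in these data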;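 also: 0% = tunicamycin plus vehicle and 100% = wells lacking tunicamycin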
The depositor's hits bear a star; / = no result shown.

SMILES	UPR CHOP act	CHOP inh	TbMetRS inhib	XBP1 UPR activ	V-ATPase pHluor	CHOP inh conf
O=C(Nc1ccccc1)Nc1cc(Cl)cc(Cl)c1	3.2	111.5*	5.0	0.4	0.3	67.9
Cc1cccc(C)c1NC(=O)C(c1ccc(C(F)(F)F)cc1)n1c(=O)c(-c2cc3ccccc3[nH]2)nc2ccccc21 (stereo not drawn)	/	/	-0.6	/	/	/
C=CCOc1c(Br)cc(/C=N/n2c(CC)n[nH]c2=S)cc1Br	-0.1	107.5*	0.1	0.2	-1.9	-6.9
COc1ccc(S(=O)(=O)N(C)c2ccc(C(=O)N3CCC(C(N)=O)CC3)cc2)cc1OC	-0.4	-6.1	-0.6	-1.8	-1.0	/
Cc1oc2c(C)c(O)ccc2c(=O)c1-c1cnn(-c2ccccc2)c1	5.2	103.7*	0.2	3.9	2.2	-15.8
O=C(OCn1ncc(Cl)c(Cl)c1=O)c1ccc(C(F)(F)F)cc1	36.2	104.2*	-0.6	-5.8	3.9	116.4*
CS(=O)(=O)N1CCCCC1c1cc(C(=O)Nc2ccccc2Cl)no1 (stereo not drawn)	/	/	-0.2	/	/	/
O=C(c1cccc(Cl)c1)N1CCC(N2CCC(C(=O)N3CCCC3)CC2)CC1	-0.1	/	0.7	-5.4	1.7	/
CC(C)CCSc1nc2c(c(=O)[nH]c(=O)n2C)n1CCCc1ccccc1	-0.6	104.6*	-0.5	4.2	-0.3	106.1*
CC1(C(=O)NCC2CCCCC2)CCN1CCc1ccccc1 (stereo not drawn)	/	/	0.1	/	/	/
CCOC(=O)c1ccc(NC(=O)Cn2nc(C)c3ccccc3c2=O)cc1	-0.1	/	-1.8	-3.0	-1.2	/
Cc1cc(N2CCOCC2)nc2ccc(NC(=S)N3CCN(c4ccccc4)CC3)cc12	8.6	100.7*	-1.4	0.4	0.5	-12.7
CC(=O)Oc1cc2oc(=O)c3c(c2cc1Cl)CCC3	0.8	99.2*	-0.5	-1.9	-2.8	6.2
COc1ccc(CNc2oc(-c3cccc4ccccc34)nc2C#N)cc1	-2.3	96.6*	0.4	0.4	-2.6	97.6*
O=C(Cn1nnc2ccccc21)c1ccc(Cl)cc1	4.3	15.7	-1.1	2.1	2.8	/
Cc1[nH]c2ccccc2c1C(=O)C(=O)N1CCCc2ccccc21	3.4	24.9	2.5	-3.4	-1.3	/
C[C@@H]1CN([C@H](C)CO)C(=O)c2cc(-c3ccc(C(=O)N(C)C)cc3)cnc2O[C@@H]1CN(C)C(=O)c1cccnc1	/	/	-0.5	/	-1.2	/
CCOC(=O)c1c(-c2ccccc2)nnn1-c1nc(OCC)nc(N2CCCCC2)n1	3.3	101.0*	-0.6	-0.9	8.1	62.3
Cc1noc(C)c1CSCC(=O)OCC(=O)Nc1ccc(OC(F)(F)F)cc1	/	/	0.1	/	3.7	/
O=C(Cn1c2c(sc1=O)C1c3ccccc3OCC1CS2)Nc1ccc(Cl)c(Cl)c1 (stereo not drawn)	/	99.4*	-0.2	/	-2.0	35.4
CCOC(=O)c1ccc(NC(=S)Nc2ccccc2N)cc1	2.8	/	/	4.6	/	/
O=C(Cc1cccc(F)c1)N1CCOCC1	/	/	0.2	/	0.1	/
C=C(C)[C@@H]1CC[C@]2(C(=O)O)CC[C@]3(C)[C@H](CC[C@@H]4[C@@]5(C)CC[C@H](O)C(C)(C)[C@@H]5CC[C@]43C)[C@@H]12	1.3	102.9*	-0.2	12.1	1.8	66.4
CCn1cc(CN2CCC(n3nccc3NC(=O)c3ccc(OC)cc3)CC2)cn1	3.3	/	-0.7	-0.4	-7.0	/
Cc1ccccc1NC1=C/C(=N\S(=O)(=O)c2cccs2)c2ccccc2C1=O	-4.9	106.7*	-0.1	-5.9	1.2	-13.0
CC1=C(C(=O)Nc2ccc(C)cc2C)C(c2ccc(Cl)cc2)n2nc(C(=O)OC(C)C)nc2N1 (stereo not drawn)	4.5	104.9*	-0.5	0.4	0.6	17.5
O=S(=O)(Nc1ccc(N2CCCCC2)cc1)c1ccc(F)c(F)c1	-2.9	99.9*	1.9	-3.7	-1.4	11.4
COc1ccc(Cc2nnc(NC(=O)Nc3ccccc3F)s2)cc1	-0.1	/	-0.4	-1.7	-2.9	/
O=C(NCc1cccs1)c1ccccc1	2.6	14.6	-0.1	1.6	0.6	/
